Experimental data collected from several papers.
Protocols differ between the studies behind these lines.
Target: Serine/threonine-protein kinase LATS1 (LATS1, Homo sapiens, UniProt O95835)
Residues used in one study (O95835 1-1130): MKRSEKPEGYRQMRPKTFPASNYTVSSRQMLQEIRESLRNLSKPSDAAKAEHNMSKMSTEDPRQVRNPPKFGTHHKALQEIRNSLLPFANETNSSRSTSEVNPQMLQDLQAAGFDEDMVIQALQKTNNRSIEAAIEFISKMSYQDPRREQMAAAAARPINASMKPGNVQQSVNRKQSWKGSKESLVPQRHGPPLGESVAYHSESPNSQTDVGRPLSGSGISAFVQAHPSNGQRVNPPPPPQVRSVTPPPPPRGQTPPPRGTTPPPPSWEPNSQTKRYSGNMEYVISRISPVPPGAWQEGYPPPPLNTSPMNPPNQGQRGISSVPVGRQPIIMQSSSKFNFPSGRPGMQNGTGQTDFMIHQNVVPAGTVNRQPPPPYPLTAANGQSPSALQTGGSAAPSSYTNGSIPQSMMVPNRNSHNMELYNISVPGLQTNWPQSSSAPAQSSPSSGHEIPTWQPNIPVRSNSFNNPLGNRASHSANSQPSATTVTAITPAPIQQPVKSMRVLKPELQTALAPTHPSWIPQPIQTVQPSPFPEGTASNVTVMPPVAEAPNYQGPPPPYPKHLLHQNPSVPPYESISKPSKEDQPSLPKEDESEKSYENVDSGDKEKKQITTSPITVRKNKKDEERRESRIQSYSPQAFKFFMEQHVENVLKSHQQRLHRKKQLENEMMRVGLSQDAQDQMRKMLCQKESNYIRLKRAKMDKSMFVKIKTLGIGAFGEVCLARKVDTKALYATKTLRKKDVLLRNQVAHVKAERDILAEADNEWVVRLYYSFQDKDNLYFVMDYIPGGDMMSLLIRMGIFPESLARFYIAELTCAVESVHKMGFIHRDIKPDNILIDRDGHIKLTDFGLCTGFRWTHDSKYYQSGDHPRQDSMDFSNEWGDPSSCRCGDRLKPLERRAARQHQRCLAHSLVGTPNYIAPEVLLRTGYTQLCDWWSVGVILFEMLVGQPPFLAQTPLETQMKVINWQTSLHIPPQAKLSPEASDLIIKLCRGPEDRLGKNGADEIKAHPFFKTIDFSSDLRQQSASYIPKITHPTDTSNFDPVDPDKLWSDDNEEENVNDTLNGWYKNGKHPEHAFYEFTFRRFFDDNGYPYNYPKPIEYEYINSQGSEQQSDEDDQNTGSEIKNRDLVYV

Compound | test | conditions | remaining binding [%]
O=C(NCCCN1CCOCC1)c1ccc(Nc2nccc(-c3cc4ccccc4s3)n2)cc1 | binding, competition with immobilised ligand | 1 µM | 100
NS(=O)(=O)c1cc(NC(=O)Cc2ccccc2)ccc1Oc1cccc(Cl)c1 | cell-free assay, competition with immobilised ligand | 1 µM | 79
CCN1CCN(Cc2ccc(C(=O)Nc3ccc(C)c(Oc4ccc5c(c4)CC(=O)N5)c3)cc2C(F)(F)F)CC1 | binding, competition with immobilised ligand | 1 µM | 94
Cc1cc(NC(=O)c2cccc(S(F)(F)(F)(F)F)c2)cc(-n2ccn3nc(-c4cccnc4)cc23)c1 | cell-free assay, competition with immobilised ligand | 1 µM | 100
N[C@@H]1CCN(c2nccc(-c3cnn4ncccc34)n2)C1 | binding | 1 µM | 100
Cc1cnc(Nc2ccc(C(=O)N3CCC(N4CCCC4)CC3)cc2)nc1-c1cc2ccccc2s1 | binding, competition with immobilised ligand | 1 µM | 89
COc1ncc2cc3ccccc3nc2c1C#N | cell-free assay, competition with immobilised ligand | 5 µM | 93
O=C(Nc1ccc(Oc2ccc(F)cc2)cc1)N1CCc2ncccc2[C@H]1c1ccc(F)cc1 | cell-free assay, competition with immobilised ligand | 1 µM | 86
Cc1cnn2ncc(-c3ccnc(N(C)C)n3)c2c1 | binding | 1 µM | 48
C[C@@H](c1ccc(-n2cnc3c(N)ncnc32)cc1)N1CCc2nn(C)c(Cc3ccccc3)c2C1=O | binding, competition with immobilised ligand | 0.1 µM | 100
CN(c1nccc(-c2cnn3ncccc23)n1)C1CC1 | binding | 1 µM | 82
O=C(Nc1c[nH]nc1C(=O)NC1CCNCC1)c1cc(F)cc(F)c1 | binding, competition with immobilised ligand | 1 µM | 100
CN(C)c1nccc(-c2cnc3ncccn23)n1 | binding | 1 µM | 100
COc1cc(-c2cn(C3CCc4c(F)cccc4N(CC(F)(F)F)C3=O)nn2)ccc1-n1cnc(C)c1 (centres unmarked) | cell-free assay, competition with immobilised ligand | 1 µM | 93
COc1cnc(Nc2cccc(S(N)(=O)=O)c2)nc1N1CCN(c2ccccc2)CC1 | binding, competition with immobilised ligand | 1 µM | 100
Cc1nc(Cc2cccc(C(F)(F)F)c2)sc1-c1ccc(C(N)=O)nc1 | cell-free assay, competition with immobilised ligand | 1 µM | 100
C[C@@H]1CCN(c2nccc(-c3cnn4ncccc34)n2)C1 | binding | 1 µM | 100
CNC(=O)[C@@H]1CC[C@@H](n2c(-c3ccc4cnccc4c3)nc3ccc(C(=O)NCc4cccc(C(N)=O)c4)cc32)C1 | binding, competition with immobilised ligand | 1 µM | 100
CCCCN(CCCC)C(=O)CN1C[C@@H](c2cc(OC)c3c(c2)OCO3)[C@H](C(=O)O)[C@H]1CC(C)(C)CCC | cell-free assay, competition with immobilised ligand | 1 µM | 75.2
c1cnn2ncc(-c3ccnc(N4CCC45COC5)n3)c2c1 | binding | 1 µM | 88
